Bioassay records as filed in PubChem.
This is one part of a sample in which hits are shown more often than they occur.
KDM4C inh: inhibitors of human demethylase GASC-1 KDM4C. Q9H3R0. GST-KDM4C 2-372, H3K9me3 peptide, LANCE TR-FRET. inhibition, % at 12.5 µM. 96,000 tested, 0.15% active. AID 720574;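 active means mean replicate inhibition above about 25%, with at least 55% of replicates also reaching it, limit read from the data, passing the limit was not always enough; inconclusive means only one of those two conditions met; inactive means neither condition met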
Target sequence (Q9H3R0 2-372 limits assumed): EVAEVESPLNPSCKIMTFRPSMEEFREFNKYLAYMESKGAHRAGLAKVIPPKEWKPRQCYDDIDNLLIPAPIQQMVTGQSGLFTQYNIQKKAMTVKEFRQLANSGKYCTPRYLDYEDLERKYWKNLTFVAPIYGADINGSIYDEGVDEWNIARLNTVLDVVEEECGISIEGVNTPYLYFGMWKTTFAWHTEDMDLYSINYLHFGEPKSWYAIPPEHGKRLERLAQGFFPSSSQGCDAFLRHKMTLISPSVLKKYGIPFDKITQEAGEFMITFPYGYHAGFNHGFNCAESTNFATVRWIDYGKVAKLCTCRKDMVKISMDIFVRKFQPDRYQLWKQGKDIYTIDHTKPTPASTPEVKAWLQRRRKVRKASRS
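Test system – GST-tagged GASC-1 (JMJD2C) catalytic fragment, aa 2-372 · Medium – HEPES buffer, pH 7.5, plus ascorbate · Reagent – H3K9me3 peptide with Fe(II)/2OG · Compound – one test concentration per compound · Timing – 30 min reaction, 60 min detection, RT · Technique – TR-FRET with Eu antibody and ULight streptavidin, EDTA stop · Read-out basis – inhibition from TR-FRET ratio decrease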
IDH1 R132H inh: blocks human IDH1 R132H reductase activity | diaphorase/resazurin fluorescence, 60 min | inhibition, % at 10 µM | 70,000 tested, 0.18% active | AID 624101; in the data active means inhibition above about 34%; inconclusive means no clear call, values can overlap the other calls; inactive means below about 11%
Target sequence (O75874 whole entry R132H): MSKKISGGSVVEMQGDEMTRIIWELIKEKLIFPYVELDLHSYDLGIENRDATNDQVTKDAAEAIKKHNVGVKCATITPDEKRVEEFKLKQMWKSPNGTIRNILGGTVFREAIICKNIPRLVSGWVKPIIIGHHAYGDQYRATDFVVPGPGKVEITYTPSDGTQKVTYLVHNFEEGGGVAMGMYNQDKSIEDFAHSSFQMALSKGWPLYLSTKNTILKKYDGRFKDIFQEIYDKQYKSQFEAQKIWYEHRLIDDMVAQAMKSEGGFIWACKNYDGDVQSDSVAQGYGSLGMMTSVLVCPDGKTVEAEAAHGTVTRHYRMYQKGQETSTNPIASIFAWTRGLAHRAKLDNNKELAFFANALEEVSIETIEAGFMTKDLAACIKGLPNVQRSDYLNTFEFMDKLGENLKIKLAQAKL
T cruzi growth-1: inhibitors of T. cruzi proliferation; T. cruzi beta-gal in NIH3T3, GalScreen luminescence, 90 h; inhibition, % at 8.34 µM; 77,000 tested, 5.9% active; AID 624255;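 active means mean inhibition above about 93%, with at least 55% of replicates each passing it, limit read from the data, passing the limit was not always enough; inconclusive means only one of those two conditions holds; inactive means neither condition holds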
T cruzi growth-2: blocks T. cruzi growth in NIH3T3 host cells; inhibition, % at 8.35 µM; shares compounds with T cruzi growth-1; 5,600 tested, 72% active; AID 651739; T. cruzi beta-gal in NIH3T3, GalScreen luminescence, 90 h;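 active means mean replicate inhibition above about 95% and at least 55% of replicates individually reaching it, limit read from the data; inconclusive means only one of the two criteria is met; inactive means neither criterion is met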
T cruzi growth-3: Trypanosoma cruzi proliferation inhibition; T. cruzi beta-gal in NIH3T3, GalScreen luminescence, 90 h; 5,600 tested, 21% active; inhibition, % at 2.09 µM; AID 651740; shares compounds with T cruzi growth-1;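 active means mean inhibition above about 95%, with at least 55% of replicates also reaching it, limit read from the data; inconclusive means meets just one of the two conditions; inactive means meets neither condition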
NIH3T3 tox: NIH/3T3 (mouse) viability loss; shares compounds with T cruzi growth-1; NIH/3T3 viability, CellTiter-Glo ATP luminescence, 90 h; cytotoxicity (signal decrease), % at 8.35 µM; 5,600 tested, 14% active;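 active means mean signal decrease across replicates above about 35% based on untreated-well scatter, with enough replicates individually passing, limit read from the data; inconclusive means no rule stated though some were filed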
NIH3T3 tox 2: kills mouse NIH/3T3 fibroblasts. AID 651744. NIH/3T3 viability, CellTiter-Glo ATP luminescence, 90 h. shares compounds with T cruzi growth-1. inhibition, % at 24.9 µM. 5,600 tested, 56% active;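 active means mean loss of cell viability signal at or above a set limit, and enough replicates individually reaching it; inconclusive means meets only the mean limit or only the replicate share; inactive means meets neither condition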
Of the large screens only hits and unclear results are named; the others gave an inactive call (follow-up assays come after a bar, where shown).

COCC#Cc1ccc2c(c1)O[C@H](CN(C)Cc1cccnc1)[C@@H](C)CN([C@@H](C)CO)S2(=O)=O	T cruzi growth-1 105 | T cruzi growth-2 97 | T cruzi growth-3 inactive | NIH3T3 tox inactive | NIH3T3 tox 2 64
COc1ccc(NC(=O)N(C)C[C@H]2OCCCC[C@H](C)Oc3ccc(NC(=O)Nc4cccc5ccccc45)cc3C(=O)N([C@H](C)CO)C[C@@H]2C)cc1	none
C[C@@H]1CN([C@@H](C)CO)C(=O)c2cccc(NC(=O)C3CC3)c2O[C@H]1CN(C)C(=O)Nc1ccc(F)cc1	T cruzi growth-1 107.6 | T cruzi growth-2 96.2 | T cruzi growth-3 inactive | NIH3T3 tox inactive | NIH3T3 tox 2 inactive
C[C@H]1CN([C@@H](C)CO)C(=O)Cc2cc(NC(=O)CCCN(C)C)ccc2O[C@@H]1CN(C)C(=O)Nc1ccc2c(c1)OCO2	T cruzi growth-1 inconclusive | T cruzi growth-2 inactive | T cruzi growth-3 inactive | NIH3T3 tox inactive | NIH3T3 tox 2 inactive
C[C@H](CO)N1C[C@H](C)[C@@H](CN(C)S(=O)(=O)c2cccs2)Oc2c(NC(=O)Nc3ccc(C(F)(F)F)cc3)cccc2C1=O	T cruzi growth-1 104 | T cruzi growth-2 inactive | T cruzi growth-3 inactive | NIH3T3 tox inactive | NIH3T3 tox 2 57
C[C@H]1CN([C@@H](C)CO)S(=O)(=O)c2ccc(C#Cc3ccc(F)cc3)cc2O[C@H]1CN(C)S(C)(=O)=O	T cruzi growth-1 118 | T cruzi growth-2 105 | T cruzi growth-3 inactive | NIH3T3 tox inactive | NIH3T3 tox 2 inactive
N#Cc1cccc(-c2ccc([C@H]3[C@H]4CN(S(=O)(=O)c5ccccc5)CCCCN4[C@H]3CO)cc2)c1	none (no result: IDH1 R132H inh)
C[C@H]1CN([C@@H](C)CO)S(=O)(=O)c2ccc(-c3ccccc3)cc2O[C@H]1CN(C)Cc1cccc(F)c1	T cruzi growth-1 118.6 (no result: IDH1 R132H inh) | T cruzi growth-2 inactive | T cruzi growth-3 101.8 | NIH3T3 tox inactive | NIH3T3 tox 2 107.0
C[C@H]1CN([C@@H](C)CO)C(=O)c2cc(-c3cccnc3)cnc2O[C@H]1CN(C)Cc1ccc(Oc2ccccc2)cc1	none
C[C@@H]1CN([C@@H](C)CO)C(=O)c2cc(NC(=O)Nc3ccc(C(F)(F)F)cc3)ccc2O[C@@H](C)CCCCO[C@@H]1CN(C)S(=O)(=O)c1ccc(Cl)cc1	none (no result: IDH1 R132H inh)
COc1ccc(NC(=O)N(C)C[C@H]2Oc3ncc(C#CCN(C)C)cc3C(=O)N([C@@H](C)CO)C[C@H]2C)cc1	none (no result: T cruzi growth-1)
O=[N+]([O-])c1ccccc1S(=O)(=O)NCCOc1ccc(Cl)cc1	none (no result: KDM4C inh, T cruzi growth-1)
Cc1ccc(S(=O)(=O)Nc2ccc3c(c2)C(=O)N([C@H](C)CO)C[C@H](C)[C@@H](CN(C)C(=O)Cc2ccccc2)OCCCC[C@H](C)O3)cc1	none (no result: IDH1 R132H inh)
C[C@H]1CN([C@@H](C)CO)S(=O)(=O)c2ccc(C#Cc3ccc(F)cc3)cc2O[C@@H]1CN(C)S(=O)(=O)c1ccc(F)cc1	T cruzi growth-1 inconclusive | T cruzi growth-2 95.5 | T cruzi growth-3 112.7 | NIH3T3 tox inactive | NIH3T3 tox 2 68.1
C[C@@H]1CN([C@@H](C)CO)C(=O)c2ccccc2-c2ccccc2CO[C@@H]1CN(C)C(=O)Nc1ccccc1	none (no result: IDH1 R132H inh)
CCN1[C@H](C(=O)OC)[C@@H](CO)[C@@H]2Cn3c(ccc(C4=CCCCC4)c3=O)[C@@H]21	T cruzi growth-1 103 (no result: IDH1 R132H inh) | T cruzi growth-2 inactive | T cruzi growth-3 inactive | NIH3T3 tox inactive | NIH3T3 tox 2 inactive
C[C@@H]1CCCCO[C@@H](CN(C)CC2CCCCC2)[C@H](C)CN([C@H](C)CO)C(=O)c2cc(NC(=O)Nc3ccc(F)cc3)ccc2O1	T cruzi growth-1 104.6 | T cruzi growth-2 95.0 | T cruzi growth-3 112.4 | NIH3T3 tox inactive | NIH3T3 tox 2 102.4
COc1ccc(Br)cc1/C=N/NC(=O)c1ccccn1	none (no result: KDM4C inh, T cruzi growth-1)
Cc1ccc(S(=O)(=O)Nc2ccc3c(c2)C(=O)N([C@@H](C)CO)C[C@@H](C)[C@@H](CN(C)S(=O)(=O)c2ccc(C)cc2)OCCCC[C@@H](C)O3)cc1	none
COc1ccc(C)cc1NC(=O)CNS(=O)(=O)c1ccccc1	none (no result: KDM4C inh, T cruzi growth-1)
O=C(NCCN1CCCCC1)[C@@H]1[C@@H](CO)[C@@H]2Cn3c(cccc3=O)[C@H]1N2C(=O)C1CCCCC1	none (no result: IDH1 R132H inh)
O=C(c1cccc(F)c1)N1CC[C@@H]2[C@H](CO)Nc3ccc(-c4ccccc4F)cc3[C@@H]21	none (no result: IDH1 R132H inh)
CN1c2ccc(-c3ccc(F)cc3)cc2[C@@H]2[C@@H](CCN2C(=O)C2CCOCC2)[C@@H]1CO	T cruzi growth-1 97.8 (no result: IDH1 R132H inh) | T cruzi growth-2 106.0 | T cruzi growth-3 inactive | NIH3T3 tox inactive | NIH3T3 tox 2 inactive
COc1ccc(Cl)cc1N=C1NC(=O)CC(C(=O)Nc2ccccc2)S1 (stereo unspecified)	none (no result: KDM4C inh, T cruzi growth-1)
COc1ccc(CN(C)C[C@@H]2Oc3c(NC(=O)Nc4ccc(C(F)(F)F)cc4)cccc3C(=O)N([C@H](C)CO)C[C@@H]2C)cc1	none (no result: T cruzi growth-1)
COc1ccc(C#Cc2cccc(-c3nc(C(=O)NCCCN4CCOCC4)cc4c3[C@@H](CCO)N(S(=O)C(C)(C)C)C4)c2)cc1OC (stereo partly specified)	none (no result: IDH1 R132H inh)
CN1c2ccc(-c3cccc(F)c3)cc2[C@@H]2[C@@H](CCN2C(=O)C2CCOCC2)[C@@H]1CO	none (no result: IDH1 R132H inh)
C/C=C/c1ccc2c(c1)O[C@@H](CN(C)Cc1ccncc1)[C@@H](C)CN([C@@H](C)CO)S2(=O)=O	T cruzi growth-1 108.8 | T cruzi growth-2 96.3 | T cruzi growth-3 101.3 | NIH3T3 tox inactive | NIH3T3 tox 2 28.7
CC(C)(O)CCC(=O)C(C)(O)C1C(O)CC2(C)C3CC=C4C(CC(OC5OC(CO)C(O)C(O)C5O)C(O)C4(C)C)C3(C)CCC12C (stereo unspecified)	none (no result: KDM4C inh, T cruzi growth-1)
O=C(Cn1cnc2scc(-c3ccccc3)c2c1=O)Nc1cc(Cl)cc(Cl)c1	none (no result: KDM4C inh, T cruzi growth-1)
C[C@H]1CN([C@@H](C)CO)C(=O)Cc2cc(NC(=O)Cc3ccccc3)ccc2O[C@H]1CN(C)Cc1ccc(-c2ccccc2)cc1	none
CO[C@@H](CN(C)S(=O)(=O)c1ccc(C)cc1)[C@H](C)CN([C@H](C)CO)S(=O)(=O)c1cccc(Cl)c1	none
Cc1ccc(F)cc1NC(=O)CCCSc1nc(-c2ccco2)cc(C(F)(F)F)n1	none (no result: KDM4C inh, T cruzi growth-1)
C[C@H](CO)N1C[C@H](C)[C@@H](CN(C)C(=O)C2CCCCC2)OCCCC[C@H](C)Oc2ccc(NC(=O)Nc3ccc(F)cc3)cc2C1=O	none (no result: IDH1 R132H inh)
CC(C)NC(=O)N(C)C[C@H]1OCCCC[C@@H](C)Oc2ccc(NC(=O)c3ccncc3)cc2C(=O)N([C@H](C)CO)C[C@@H]1C	T cruzi growth-1 96 | T cruzi growth-2 inactive | T cruzi growth-3 inactive | NIH3T3 tox inactive | NIH3T3 tox 2 inactive
O=C(c1ccccc1)N1CC[C@@H]2[C@@H](CO)Nc3ccc(C#Cc4ccccc4F)cc3[C@@H]21	T cruzi growth-1 101 (no result: IDH1 R132H inh) | T cruzi growth-2 106 | T cruzi growth-3 inactive | NIH3T3 tox inactive | NIH3T3 tox 2 96
